Results collected from several papers.
Target: Serine/threonine-protein kinase 33 (STK33, Homo sapiens, UniProt Q9BYT3)

SMILES | test | setting | quantity | value
Cn1cnc(Br)c1C1=CN(c2ncnc3[nH]cnc23)CCS1 | enzyme activity, inhibitor, radiometric | 50 nM | inhibition | 35.8%
Cc1ccc(Nc2nccc(N(C)c3ccc4c(C)n(C)nc4c3)n2)cc1S(N)(=O)=O | enzyme activity, inhibitor | 0.3 µM | inhibition | -2%
FC(F)(F)Oc1cccc(-c2cnc3ccc(-c4ccncc4)nn23)c1 | enzyme activity, inhibitor, radiometric | 5 µM | activity vs control | 100%
O=C(Nc1cnn(-c2csc(C(=O)NC3COC3)c2)c1)Nc1c(F)cccc1Cl | enzyme activity, inhibitor | 5 µM | remaining activity | 81.8%
Cn1cncc1C1=CN(c2ncnc3[nH]cnc23)CCS1 | enzyme activity, inhibitor, radiometric | 50 nM | inhibition | 23.6%
COc1cc(Nc2cnc(C#N)c(O[C@H](C)CN(C)C)n2)ncc1-c1cnn(C)c1 | enzyme activity, inhibitor, radiometric | 10 µM | remaining activity | 16%
Cn1nc(C(=O)NCc2ccc(C(=O)O)cc2)cc1-c1ccc2[nH]ccc2c1 | cell-free assay, competition with immobilised ligand | 0.1 µM | remaining binding | 87%
Cc1cnc(NC2CCOCC2)nc1-n1cnc(C(=O)NC(CN)c2cc(F)cc(Cl)c2)c1 (stereo not shown) | enzyme activity, inhibitor, radiometric | 1 µM | remaining activity | 71%
Cn1cc(Cl)c2c(Oc3c(F)cc(Nc4cc(Cl)nc(N)n4)cc3F)ccnc21 | cell-free assay, competition with immobilised ligand | 0.1 µM | remaining binding | 100%
CCCOc1ccc(OC)c(F)c1C(=O)c1ccc(C(=O)N[C@@H]2CNC[C@H]2NC(=O)c2ccc3[nH]ncc3c2)cc1 | enzyme activity, inhibitor | 10 µM | remaining activity | 7%
CC(C)c1ccc(NC(=O)c2cccs2)c(-c2nc3ccccc3[nH]c2=O)c1 | enzyme activity, inhibitor | 1 µM | activity vs control | 39%
Cn1nc(C(F)(F)F)cc1-c1cnc(N2CCc3cc(S(=O)(=O)Nc4c(F)cc(Cl)cc4F)cc(N4CCCC4=O)c32)nc1 | cell-free assay, competition with immobilised ligand | 1 µM | remaining binding | 100%
Cc1sc(C(=O)NC2COC2)cc1-n1cc(NC(=O)Nc2c(F)cccc2Cl)cn1 | enzyme activity, inhibitor | 10 µM | remaining activity | 87.6%
CN(C)c1ncnc(-c2ccc3nc(Nc4cc(CN5CCN(C(=O)CC(F)(F)F)CC5)ccn4)[nH]c3c2)c1Cl | cell-free assay, competition with immobilised ligand | 1 µM | remaining binding | 100%
COc1cc(/C=C/C(=O)CC(=O)/C=C/c2ccc(O)c(OC)c2)ccc1O | enzyme activity, inhibitor | 1 µM | activity vs control | 25%
CCCCN(CCCC)C(=O)CN1C[C@H](c2cc(OC)c3c(c2)OCO3)[C@@H](C(=O)O)[C@@H]1CC(C)(C)CCC | cell-free assay, competition with immobilised ligand | 1 µM | remaining binding | 100%
Cc1ccc(C(=O)Nc2ccc(CN3CCN(C)CC3)c(C(F)(F)F)c2)cc1C#Cc1cnc2cccnn12 | enzyme activity, inhibitor | 23.5 nM | remaining activity | 96%
CS(=O)(=O)N1CCCC(NC(=O)[C@H](CCC2CCCCC2)NC(=O)c2ccc(CNc3ncnc4c3nnn4-c3ccccc3)cc2)C1 (stereo partly shown) | cell-free assay, competition with immobilised ligand | 0.1 µM | remaining binding | 84%
Cc1ncc([N+](=O)[O-])n1C(=NO)c1ccccc1C(F)(F)F | enzyme activity, inhibitor | 10 µM | inhibition | 11.4%
